Data taken from ChEMBL document CHEMBL3351736, “A promising camptothecin derivative: Semisynthesis, antitumor activity and intestinal permeability” (Eur J Med Chem, 2014).
Activity calls are given as the source filed them. The rule behind the calls is not given here.

How the values were obtained:
[1] = Effective permeability from basolateral to apical side in human Caco2 cells at 50 uM after 15 to 90 mins by HPLC analysis; format: ADME, cell-based; conditions: Caco-2, read-out: Peff
How it was run: (§1)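 Caco-2 monolayers grown 19-22 days on polycarbonate transwell inserts (4.2 cm², 0.4 µm pore) at 37 °C, 5% CO2; TEER checked before and after each run. Compound added to donor side at 37 °C, 50 rpm. Receiver sampled at 15, 30, 60 and 90 min; donor sampled at start and end. HPLC analysis. Sodium azide, when used, placed on both sides. Three independent experiments.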

A-375 [2] = test: Cytotoxicity against human A375 cells after 24 hrs by MTT assay; format: functional, cell-based; conditions: A-375, 24 h
How it was run: (§2)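 Cells seeded at 25000 per well and held 24 h at 37 °C in 5% CO2. Medium was then renewed and compounds added at increasing concentrations (DMSO 0.1%, or water for topotecan) for 24 h. MTT solution (5 mg/mL) was added for 3 h at 37 °C, then absorbance read at 570 nm, corrected at 630 nm. IC50 in µM.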

Jurkat = test: Cytotoxicity against human Jurkat cells after 24 hrs by MTT assay; format: functional, cell-based; how it was run: as §2
Caco-2 [3] = test: Induction of apoptosis in human Caco2 cells assessed as necrotic cells at 0.05 uM after 24 hrs by Annexin V/propidium iodide staining-based flow cytometric analysis (reference value: 0.41 +/- 0.02%); format: functional
[4] = Effective permeability from apical to basolateral side in human Caco2 cells at 50 uM after 15 to 90 mins by HPLC analysis in presence of sodium azide; format: ADME, cell-based; conditions: Caco-2, with sodium azide, read-out: Peff; how it was run: as §1
Caco-2 [5] = test: Induction of apoptosis in human Caco2 cells assessed as necrotic cells at 0.05 uM after 48 hrs by Annexin V/propidium iodide staining-based flow cytometric analysis (reference value: 0.41 +/- 0.02%); format: functional
Caco-2 [6] = test: Induction of apoptosis in human Caco2 cells assessed as vital cells at 0.5 uM after 48 hrs by Annexin V/propidium iodide staining-based flow cytometric analysis (reference value: 96.67 +/- 1.02%); format: functional
Small intestine = test: Effective permeability in Wistar rat small intestine assessed as absorption rate coefficient at 50 uM measured after 5 mins in every 5 min interval up to 30 mins; format: ADME, tissue-based
How it was run: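 Male Wistar rats fasted 2 h with water available, then anaesthetised with diazepam (1.67 mg/kg), ketamine (50 mg/kg) and atropine (1 mg/kg) and kept at 37°C on a heated surface. In situ intestinal perfusion. Perfusate sampled from 5 min at 5 min intervals up to 30 min. Absorption rate constant (Ka) and Peff derived.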

HeLa [7] = test: Cytotoxicity against human HeLa cells after 24 hrs by MTT assay; format: functional, cell-based; how it was run: as §2
MDA-MB-231 [8] = test: Cytotoxicity against human MDA-MB-231 cells after 24 hrs by MTT assay; format: functional, cell-based; conditions: MDA-MB-231, 24 h; how it was run: as §2
A-375 [9] = test: Induction of apoptosis in human A375 cells assessed as p53 phosphorylation at Ser15 by Western blotting analysis; format: functional, cell-based
How it was run: (§3)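 Cells treated 24 h. About 10^6 cells lysed on ice 15 min in Hepes pH 7.4/Triton X-100 buffer with phosphatase and protease inhibitors, then spun 13,000 × g. 30 µg protein run on 12% SDS-PAGE and blotted to nitrocellulose. Primary anti-phospho-p53 (Ser15) and anti-p53 at 1:1000 for 2 h at room temperature, then HRP secondary and ECL densitometry. Results referred to untreated control.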

A-375 [10] = test: Induction of apoptosis in human A375 cells assessed as inhibition of DNA synthesis at 0.8 to 1.6 uM after 24 hrs by BrdU staining-based ELISA; format: functional, cell-based
How it was run: (§4)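 BrdU colorimetric cell proliferation ELISA. Cells seeded at 25,000 per well, compounds added 24 h after seeding and incubated 24 h. Cells fixed and the immunoassay run per kit. Absorbance read at 370-492 nm over 3 intervals of 5 min; absorbance difference proportional to BrdU incorporation. Mean of three separate experiments in triplicate, compared with untreated control.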

[11] = Effective permeability from apical to basolateral side in human Caco2 cells at 50 uM after 15 to 90 mins by HPLC analysis; format: ADME, cell-based; conditions: Caco-2, read-out: Peff; how it was run: as §1
HeLa [12] = test: Induction of apoptosis in human HeLa cells assessed as inhibition of DNA synthesis at 0.8 to 1.6 uM after 24 hrs by BrdU staining-based ELISA; format: functional, cell-based; how it was run: as §4
Caco-2 [13] = test: Induction of apoptosis in human Caco2 cells assessed as early apoptotic cells at 0.05 uM after 48 hrs by Annexin V/propidium iodide staining-based flow cytometric analysis (reference value: 0.72 +/- 0.03%); format: functional
Caco-2 [14] = test: Induction of apoptosis in human Caco2 cells assessed as necrotic cells at 0.5 uM after 24 hrs by Annexin V/propidium iodide staining-based flow cytometric analysis (reference value: 0.41 +/- 0.02%); format: functional
Caco-2 [15] = test: Induction of apoptosis in human Caco2 cells assessed as late apoptotic cells at 0.05 uM after 24 hrs by Annexin V/propidium iodide staining-based flow cytometric analysis (reference value: 2.20 +/- 0.77%); format: functional
MDA-MB-231 [16] = test: Induction of apoptosis in human MDA-MB-231 cells assessed as inhibition of DNA synthesis at 0.8 to 1.6 uM after 24 hrs by BrdU staining-based ELISA; format: functional, cell-based; how it was run: as §4
Caco-2 [17] = test: Induction of apoptosis in human Caco2 cells assessed as early apoptotic cells at 0.05 uM after 24 hrs by Annexin V/propidium iodide staining-based flow cytometric analysis (reference value: 0.72 +/- 0.03%); format: functional
[18] = Effective permeability in Wistar rat small intestine at 50 uM measured after 5 mins in every 5 min interval up to 30 mins; format: ADME, tissue-based; conditions: not told, read-out: Peff
How it was run: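 In situ intestinal perfusion in male Wistar rats fasted 2 h with water allowed. Anaesthesia with diazepam (1.67 mg/kg), ketamine (50 mg/kg) and atropine (1 mg/kg); animals kept at 37 °C. Perfusate sampled every 5 min from 5 to 30 min; absorption rate constant and Peff derived.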

[19] = Permeability from apical to basolateral side in human Caco2 cells at 5 to 50 uM after 15 to 90 mins by HPLC analysis; format: ADME, cell-based; conditions: caco-2, 50 µM; how it was run: as §1
Caco-2 [20] = test: Induction of apoptosis in human Caco2 cells assessed as late apoptotic cells at 0.5 uM after 48 hrs by Annexin V/propidium iodide staining-based flow cytometric analysis (reference value: 2.20 +/- 0.77%); format: functional
Caco-2 [21] = test: Induction of apoptosis in human Caco2 cells assessed as vital cells at 0.05 uM after 48 hrs by Annexin V/propidium iodide staining-based flow cytometric analysis (reference value: 96.67 +/- 1.02%); format: functional
Caco-2 [22] = test: Induction of apoptosis in human Caco2 cells assessed as late apoptotic cells at 0.5 uM after 24 hrs by Annexin V/propidium iodide staining-based flow cytometric analysis (reference value: 2.20 +/- 0.77%); format: functional
[23] = Effective permeability from basolateral to apical side in human Caco2 cells at 50 uM after 15 to 90 mins by HPLC analysis in presence of sodium azide; format: ADME, cell-based; conditions: Caco-2, with sodium azide, read-out: Peff; how it was run: as §1
[24] = Permeability from basolateral to apical side in human Caco2 cells at 5 to 50 uM after 15 to 90 mins by HPLC analysis; format: ADME, cell-based; conditions: caco-2, 50 µM; how it was run: as §1
Homo sapiens = organism: Homo sapiens; test: Activity at Pgp transporter (unknown origin)
HeLa [25] = test: Induction of apoptosis in human HeLa cells assessed as p53 phosphorylation at Ser15 by Western blotting analysis; format: functional, cell-based; how it was run: as §3
Caco-2 [26] = test: Induction of apoptosis in human Caco2 cells assessed as early apoptotic cells at 0.5 uM after 48 hrs by Annexin V/propidium iodide staining-based flow cytometric analysis (reference value: 0.72 +/- 0.03%); format: functional
[27] = Cytotoxicity against human Caco2 cells after 24 hrs by MTT assay; format: functional, cell-based; conditions: Caco-2, 24 h
Caco-2 [28] = test: Induction of apoptosis in human Caco2 cells assessed as vital cells at 0.05 uM after 24 hrs by Annexin V/propidium iodide staining-based flow cytometric analysis (reference value: 96.67 +/- 1.02%); format: functional
Caco-2 [29] = test: Induction of apoptosis in human Caco2 cells assessed as vital cells at 0.5 uM after 24 hrs by Annexin V/propidium iodide staining-based flow cytometric analysis (reference value: 96.67 +/- 1.02%); format: functional
MDA-MB-231 [30] = test: Induction of apoptosis in human MDA-MB-231 cells assessed as p53 phosphorylation at Ser15 by Western blotting analysis; format: functional, cell-based; how it was run: as §3
Caco-2 [31] = test: Induction of apoptosis in human Caco2 cells assessed as late apoptotic cells at 0.05 uM after 48 hrs by Annexin V/propidium iodide staining-based flow cytometric analysis (reference value: 2.20 +/- 0.77%); format: functional
Caco-2 [32] = test: Induction of apoptosis in human Caco2 cells assessed as necrotic cells at 0.5 uM after 48 hrs by Annexin V/propidium iodide staining-based flow cytometric analysis (reference value: 0.41 +/- 0.02%); format: functional
Caco-2 [33] = test: Induction of apoptosis in human Caco2 cells assessed as early apoptotic cells at 0.5 uM after 24 hrs by Annexin V/propidium iodide staining-based flow cytometric analysis (reference value: 0.72 +/- 0.03%); format: functional

| SMILES | IC50 (A-375 [2]) [nM] | IC50 (Jurkat) [nM] | Activity (Caco-2 [3]) [%] | Activity (Caco-2 [5]) [%] | Activity (Caco-2 [6]) [%] | Ka (Small intestine) [h⁻¹] | IC50 (HeLa [7]) [nM] | IC50 (MDA-MB-231 [8]) [nM] | Activity (A-375 [9]) | Activity (A-375 [10]) | Papp A→B at 50 µM [11] [×10⁻⁶ cm/s] | Activity (HeLa [12]) | Activity (Caco-2 [13]) [%] | Activity (Caco-2 [14]) [%] | Activity (Caco-2 [15]) [%] | Activity (MDA-MB-231 [16]) | Activity (Caco-2 [17]) [%] | Papp at 5 min, 50 µM [18] [×10⁻⁶ cm/s] | permeability [19] | Activity (Caco-2 [20]) [%] | other results |
| --- | --- | --- | --- | --- | --- | --- | --- | --- | --- | --- | --- | --- | --- | --- | --- | --- | --- | --- | --- | --- | --- |
| CC[C@@]1(O)C(=O)OCc2c1cc1n(c2=O)Cc2cc3c4c(ccc3nc2-1)OCOC4 | 186 | 124 | 1.92 | 5.9 | 37.04 | 3.78 | 345 | 476 | Active | Active | 10 | Active | 3.56 | 1.18 | 24.72 | Active | 11.8 | 93.8 | permeable | 56.08 | Papp B→A at 50 µM [1]: 9.84 ×10⁻⁶ cm/s; Papp A→B at 50 µM [4]: 8.05 ×10⁻⁶ cm/s; Activity (Caco-2 [21]): 57%; Activity (Caco-2 [22]): 42.88%; Papp B→A at 50 µM [23]: 9.73 ×10⁻⁶ cm/s; permeability [24]: permeable; Activity (Homo sapiens): inactive; Activity (HeLa [25]): inactive; Activity (Caco-2 [26]): 3.68%; IC50 [27]: 104 nM; Activity (Caco-2 [28]): 61.56%; Activity (Caco-2 [29]): 47.78%; Activity (MDA-MB-231 [30]): Active; Activity (Caco-2 [31]): 33.54%; Activity (Caco-2 [32]): 3.2%; Activity (Caco-2 [33]): 8.16% |
| CC[C@@]1(O)C(=O)OCc2c1cc1n(c2=O)Cc2cc3ccccc3nc2-1 [CAMPTOTHECIN] | 187 | 110 | 0.12 | 4.32 | 36.98 | 3.02 | 420 | 342 | Active | Active | 7.88 | Active | 3.18 | 3.04 | 1.4 | Active | 15.22 | 74.8 | permeable | 56.16 | Activity (Caco-2 [21]): 51.12%; Activity (Caco-2 [22]): 13.7%; permeability [24]: permeable; Activity (HeLa [25]): inactive; Activity (Caco-2 [26]): 4.1%; IC50 [27]: 131 nM; Activity (Caco-2 [28]): 83.26%; Activity (Caco-2 [29]): 81.62%; Activity (MDA-MB-231 [30]): Active; Activity (Caco-2 [31]): 41.38%; Activity (Caco-2 [32]): 2.76%; Activity (Caco-2 [33]): 1.64% |
